# Measurements as given in ChEMBL document CHEMBL3232963, “Discovery of a potent and selective α3β4 nicotinic acetylcholine receptor antagonist from an α-conotoxin synthetic combinatorial library” (J Med Chem, 2014).
# Numbered stars: 1 amine (or outer) side, 2 acyl side, 3 side chain; on linkers, the order of the positions; unused ones are H or OH. Bridge positions count the residues as written; N and C are the ends. Square brackets hold non-standard residues; d marks the D form. Peptide text beside a SMILES is read from it. X1 = O=C([C@H](CC1C=Nc2ccccc21)N[*:1])[*:2]; Nle = CCCC[C@H](N)C(=O)O; Nva = CCC[C@H](N)C(=O)O; Abu = CC[C@H](N)C(=O)O
# Target: Neuronal acetylcholine receptor; alpha3/beta4 (Rattus norvegicus) (UniProt P04757+P12392)
# Experiment: Antagonist activity at rat alpha3beta4 nAChR expressed in HEK293 cells assessed as inhibition of epibatadine-induced effect at 10 uM after 30 mins by fluorescent membrane potential assay relative to mecamylamine
# Format: cell-based
# In short: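 Rat α3β4 nAChR stably expressed in HEK293 cells; crude, SPE-desalted individual peptides tested at 10 μM in HBSS with membrane potential blue dye, 30 min at 37 °C. Fluorescence change read after epibatidine (0.1 μM). Percent inhibition set against 10 μM mecamylamine taken as 100%.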
row,Structure (SMILES),inhibition
1,"CCCC[C@@H]1NC(=O)[C@H](CC)NC(=O)[C@H](Cc2ccccc2)NC(=O)[C@@H]2CSSC[C@H](NC(=O)CN)C(=O)N[C@@H](CSSC[C@@H](C(=O)O)NC(=O)[C@@H]3CCCN3C1=O)C(=O)N[C@@H](CO)C(=O)N[C@@H](Cc1cnc[nH]1)C(=O)N1CCC[C@H]1C(=O)N1CCC[C@H]1C(=O)N2 (H-GCCSHPPCF[Abu][Nle]PC-OH; disulfide 2-8, 3-13)",29.1%
2,CCCC[C@@H]1NC(=O)[C@H](CC)NC(=O)[C@H]([C@H](C)CC)NC(=O)[C@@H]2CSSC[C@H](NC(=O)CN)C(=O)N[C@@H](CSSC[C@@H](C(=O)O)NC(=O)[C@@H]3CCCN3C1=O)C(=O)N[C@@H](CO)C(=O)N[C@@H](CCCC)C(=O)N1CCC[C@H]1C(=O)N[C@@H](CC)C(=O)N2,42.9%
3,CCC[C@@H]1NC(=O)[C@H](Cc2c[nH]c3ccccc23)NC(=O)[C@H]([C@H](C)CC)NC(=O)[C@@H]2CSSC[C@H](NC(=O)CN)C(=O)N[C@@H](CSSC[C@@H](C(=O)O)NC(=O)[C@@H]3CCCN3C1=O)C(=O)N[C@@H](CO)C(=O)N[C@@H](Cc1cnc[nH]1)C(=O)N1CCC[C@H]1C(=O)N[C@@H](CC)C(=O)N2,38.7%
4,"CCCC[C@@H]1NC(=O)[C@H](CO)NC(=O)[C@@H]2CSSC[C@@H](C(=O)O)NC(=O)[C@@H]3CCCN3C(=O)[C@H](CCC)NC(=O)[C@H](CC)NC(=O)[C@H](Cc3ccccc3)NC(=O)[C@H](CSSC[C@H](NC(=O)CN)C(=O)N2)NC(=O)[C@H](CC)NC(=O)[C@@H]2CCCN2C1=O (H-GCCS[Nle]P[Abu]CF[Abu][Nva]PC-OH; disulfide 2-8, 3-13)",40.3%
5,"CCCC[C@@H]1NC(=O)[C@H](Cc2c[nH]c3ccccc23)NC(=O)[C@H](Cc2ccccc2)NC(=O)[C@@H]2CSSC[C@H](NC(=O)CN)C(=O)N[C@@H](CSSC[C@@H](C(=O)O)NC(=O)[C@H](Cc3ccc(O)cc3)NC1=O)C(=O)N[C@@H](CO)C(=O)N[C@@H](Cc1cnc[nH]1)C(=O)N1CCC[C@H]1C(=O)N1CCC[C@H]1C(=O)N2 (H-GCCSHPPCFW[Nle]YC-OH; disulfide 2-8, 3-13)",44%
6,"CCCC[C@@H]1NC(=O)[C@H](CO)NC(=O)[C@@H]2CSSC[C@@H](C(=O)O)NC(=O)[C@@H]3CCCN3C(=O)[C@H](CCC)NC(=O)[C@H](Cc3c[nH]c4ccccc34)NC(=O)[C@H](Cc3ccccc3)NC(=O)[C@H](CSSC[C@H](NC(=O)CN)C(=O)N2)NC(=O)[C@H](CC)NC(=O)[C@@H]2CCCN2C1=O (H-GCCS[Nle]P[Abu]CFW[Nva]PC-OH; disulfide 2-8, 3-13)",41.1%
7,CCCC[C@@H]1NC(=O)[C@H](CC)NC(=O)[C@H]([C@H](C)CC)NC(=O)[C@@H]2CSSC[C@H](NC(=O)CN)C(=O)N[C@@H](CSSC[C@@H](C(=O)O)NC(=O)[C@@H]3CCCN3C1=O)C(=O)N[C@@H](CO)C(=O)N[C@@H](CCCC)C(=O)N1CCC[C@H]1C(=O)N1CCC[C@H]1C(=O)N2,31.3%
8,"CCCC[C@@H]1NC(=O)[C@H](CC)NC(=O)[C@H](Cc2ccccc2)NC(=O)[C@@H]2CSSC[C@H](NC(=O)CN)C(=O)N[C@@H](CSSC[C@@H](C(=O)O)NC(=O)[C@@H]3CCCN3C1=O)C(=O)N[C@@H](CO)C(=O)N[C@@H](CCCC)C(=O)N1CCC[C@H]1C(=O)N1CCC[C@H]1C(=O)N2 (H-GCCS[Nle]PPCF[Abu][Nle]PC-OH; disulfide 2-8, 3-13)",54.6%
9,"CCCC[C@@H]1NC(=O)[C@H](CC2C=Nc3ccccc32)NC(=O)[C@H](Cc2ccccc2)NC(=O)[C@@H]2CSSC[C@H](NC(=O)CN)C(=O)N[C@@H](CSSC[C@@H](C(=O)O)NC(=O)[C@@H]3CCCN3C1=O)C(=O)N[C@@H](CO)C(=O)N[C@@H](CCCC)C(=O)N1CCC[C@H]1C(=O)N[C@@H](CC)C(=O)N2 (stereo not given in full) (H-GCCS[Nle]P[Abu]CF[X1][Nle]PC-OH; disulfide 2-8, 3-13)",22.1%
10,CCCC[C@@H]1NC(=O)[C@H](CO)NC(=O)[C@@H]2CSSC[C@@H](C(=O)O)NC(=O)[C@H](Cc3ccc(O)cc3)NC(=O)[C@H](CCC)NC(=O)[C@H](CC)NC(=O)[C@H]([C@H](C)CC)NC(=O)[C@H](CSSC[C@H](NC(=O)CN)C(=O)N2)NC(=O)[C@@H]2CCCN2C(=O)[C@@H]2CCCN2C1=O,50.9%
11,CCCC[C@@H]1NC(=O)[C@H](Cc2c[nH]c3ccccc23)NC(=O)[C@H]([C@H](C)CC)NC(=O)[C@@H]2CSSC[C@H](NC(=O)CN)C(=O)N[C@@H](CSSC[C@@H](C(=O)O)NC(=O)[C@@H]3CCCN3C1=O)C(=O)N[C@@H](CO)C(=O)N[C@@H](CCCC)C(=O)N1CCC[C@H]1C(=O)N1CCC[C@H]1C(=O)N2,6.3%
12,CCCC[C@@H]1NC(=O)[C@H](Cc2c[nH]c3ccccc23)NC(=O)[C@H]([C@H](C)CC)NC(=O)[C@@H]2CSSC[C@H](NC(=O)CN)C(=O)N[C@@H](CSSC[C@@H](C(=O)O)NC(=O)[C@H](Cc3ccc(O)cc3)NC1=O)C(=O)N[C@@H](CO)C(=O)N[C@@H](CCCC)C(=O)N1CCC[C@H]1C(=O)N1CCC[C@H]1C(=O)N2,51.8%
13,CCCC[C@@H]1NC(=O)[C@H](CO)NC(=O)[C@@H]2CSSC[C@@H](C(=O)O)NC(=O)[C@H](Cc3ccc(O)cc3)NC(=O)[C@H](CCC)NC(=O)[C@H](CC)NC(=O)[C@H]([C@H](C)CC)NC(=O)[C@H](CSSC[C@H](NC(=O)CN)C(=O)N2)NC(=O)[C@H](CC)NC(=O)[C@@H]2CCCN2C1=O,59.4%
14,"CCCC[C@@H]1NC(=O)[C@H](CO)NC(=O)[C@@H]2CSSC[C@@H](C(=O)O)NC(=O)[C@@H]3CCCN3C(=O)[C@H](CCC)NC(=O)[C@H](CC)NC(=O)[C@H](Cc3ccccc3)NC(=O)[C@H](CSSC[C@H](NC(=O)CN)C(=O)N2)NC(=O)[C@@H]2CCCN2C(=O)[C@@H]2CCCN2C1=O (H-GCCS[Nle]PPCF[Abu][Nva]PC-OH; disulfide 2-8, 3-13)",35.7%
15,"CCCC[C@@H]1NC(=O)[C@H](Cc2c[nH]c3ccccc23)NC(=O)[C@H](Cc2ccccc2)NC(=O)[C@@H]2CSSC[C@H](NC(=O)CN)C(=O)N[C@@H](CSSC[C@@H](C(=O)O)NC(=O)[C@H](Cc3ccc(O)cc3)NC1=O)C(=O)N[C@@H](CO)C(=O)N[C@@H](CCCC)C(=O)N1CCC[C@H]1C(=O)N[C@@H](CC)C(=O)N2 (H-GCCS[Nle]P[Abu]CFW[Nle]YC-OH; disulfide 2-8, 3-13)",76%
16,"CCCC[C@@H]1NC(=O)[C@H](Cc2c[nH]c3ccccc23)NC(=O)[C@H](Cc2ccccc2)NC(=O)[C@@H]2CSSC[C@H](NC(=O)CN)C(=O)N[C@@H](CSSC[C@@H](C(=O)O)NC(=O)[C@H](Cc3ccc(O)cc3)NC1=O)C(=O)N[C@@H](CO)C(=O)N[C@@H](CCCC)C(=O)N1CCC[C@H]1C(=O)N1CCC[C@H]1C(=O)N2 (H-GCCS[Nle]PPCFW[Nle]YC-OH; disulfide 2-8, 3-13)",60.2%
17,CCC[C@@H]1NC(=O)[C@H](CC)NC(=O)[C@H]([C@H](C)CC)NC(=O)[C@@H]2CSSC[C@H](NC(=O)CN)C(=O)N[C@@H](CSSC[C@@H](C(=O)O)NC(=O)[C@@H]3CCCN3C1=O)C(=O)N[C@@H](CO)C(=O)N[C@@H](Cc1cnc[nH]1)C(=O)N1CCC[C@H]1C(=O)N1CCC[C@H]1C(=O)N2,45.1%
18,"CCC[C@@H]1NC(=O)[C@H](CC)NC(=O)[C@H](Cc2ccccc2)NC(=O)[C@@H]2CSSC[C@H](NC(=O)CN)C(=O)N[C@@H](CSSC[C@@H](C(=O)O)NC(=O)[C@@H]3CCCN3C1=O)C(=O)N[C@@H](CO)C(=O)N[C@@H](Cc1cnc[nH]1)C(=O)N1CCC[C@H]1C(=O)N[C@@H](CC)C(=O)N2 (H-GCCSHP[Abu]CF[Abu][Nva]PC-OH; disulfide 2-8, 3-13)",47%
19,"CCC[C@@H]1NC(=O)[C@H](Cc2c[nH]c3ccccc23)NC(=O)[C@H](Cc2ccccc2)NC(=O)[C@@H]2CSSC[C@H](NC(=O)CN)C(=O)N[C@@H](CSSC[C@@H](C(=O)O)NC(=O)[C@@H]3CCCN3C1=O)C(=O)N[C@@H](CO)C(=O)N[C@@H](Cc1cnc[nH]1)C(=O)N1CCC[C@H]1C(=O)N[C@@H](CC)C(=O)N2 (H-GCCSHP[Abu]CFW[Nva]PC-OH; disulfide 2-8, 3-13)",36.2%
20,"CCCC[C@@H]1NC(=O)[C@H](CO)NC(=O)[C@@H]2CSSC[C@@H](C(=O)O)NC(=O)[C@@H]3CCCN3C(=O)[C@H](CCC)NC(=O)[C@H](Cc3c[nH]c4ccccc34)NC(=O)[C@H](Cc3ccccc3)NC(=O)[C@H](CSSC[C@H](NC(=O)CN)C(=O)N2)NC(=O)[C@@H]2CCCN2C(=O)[C@@H]2CCCN2C1=O (H-GCCS[Nle]PPCFW[Nva]PC-OH; disulfide 2-8, 3-13)",37.1%
21,CCCC[C@@H]1NC(=O)[C@H](CO)NC(=O)[C@@H]2CSSC[C@@H](C(=O)O)NC(=O)[C@@H]3CCCN3C(=O)[C@H](CCC)NC(=O)[C@H](Cc3c[nH]c4ccccc34)NC(=O)[C@H]([C@H](C)CC)NC(=O)[C@H](CSSC[C@H](NC(=O)CN)C(=O)N2)NC(=O)[C@H](CC)NC(=O)[C@@H]2CCCN2C1=O,44.8%
22,"CCC[C@@H]1NC(=O)[C@H](Cc2c[nH]c3ccccc23)NC(=O)[C@H](Cc2ccccc2)NC(=O)[C@@H]2CSSC[C@H](NC(=O)CN)C(=O)N[C@@H](CSSC[C@@H](C(=O)O)NC(=O)[C@H](Cc3ccc(O)cc3)NC1=O)C(=O)N[C@@H](CO)C(=O)N[C@@H](Cc1cnc[nH]1)C(=O)N1CCC[C@H]1C(=O)N[C@@H](CC)C(=O)N2 (H-GCCSHP[Abu]CFW[Nva]YC-OH; disulfide 2-8, 3-13)",72.1%
23,CCCC[C@@H]1NC(=O)[C@H](CC)NC(=O)[C@H]([C@H](C)CC)NC(=O)[C@@H]2CSSC[C@H](NC(=O)CN)C(=O)N[C@@H](CSSC[C@@H](C(=O)O)NC(=O)[C@H](Cc3ccc(O)cc3)NC1=O)C(=O)N[C@@H](CO)C(=O)N[C@@H](CCCC)C(=O)N1CCC[C@H]1C(=O)N[C@@H](CC)C(=O)N2,72.6%
24,CCCC[C@@H]1NC(=O)[C@H](CC2C=Nc3ccccc32)NC(=O)[C@H]([C@H](C)CC)NC(=O)[C@@H]2CSSC[C@H](NC(=O)CN)C(=O)N[C@@H](CSSC[C@@H](C(=O)O)NC(=O)[C@@H]3CCCN3C1=O)C(=O)N[C@@H](CO)C(=O)N[C@@H](CCCC)C(=O)N1CCC[C@H]1C(=O)N[C@@H](CC)C(=O)N2 (stereo not given in full),51.4%
25,CCCC[C@@H]1NC(=O)[C@H](CO)NC(=O)[C@@H]2CSSC[C@@H](C(=O)O)NC(=O)[C@@H]3CCCN3C(=O)[C@H](CCC)NC(=O)[C@H](CC)NC(=O)[C@H]([C@H](C)CC)NC(=O)[C@H](CSSC[C@H](NC(=O)CN)C(=O)N2)NC(=O)[C@@H]2CCCN2C(=O)[C@@H]2CCCN2C1=O,45.7%
